Compound activity (PubChem BioAssay)
An excerpt weighted towards active compounds, which were near 2.5% of everything screened.
GalR3 antag: GalR3 antagonists in HEK293 cells, primary screen, cell-based, fluorescence readout; Galanin receptor type 3 (Homo sapiens), O60755; inhibition, % at 3 µM; 0.44% of 360,000 active; HEK293 GalR3-CNG cAMP membrane potential fluorescence; galR3 body fused to GalR1 C-terminus; AID 651719, 2012;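 active = inhibition above the screen-wide average plus 3 SD, cut at about 13% in these data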;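 also: forskolin and galanin both at EC90 stimulate the cells; cAMP rise reported by CNG channel membrane potential dye signal; 0% = forskolin plus galanin with DMSO and 100% = forskolin alone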
NadD inh: inhibitors of S. aureus NadD, primary screen, biochemical, colorimetric, uHTS; purified NadD enzyme, colorimetric absorbance read-out; AID 602399, 2012; 0.78% of 360,000 active; inhibition, % at 20 µM; Nicotinate-nucleotide adenylyltransferase NadD (Staphylococcus aureus N315); in the data active = inhibition above about 26%
NR2E3 ag-1: NR2E3 agonists in two-hybrid cells, primary screen, cell-based, luminescence, CHO-S, Gal4-NCOR/VP16-NR2E3; 0.35% of 360,000 active; inhibition of corepressor binding, % at 3.98 µM; AID 602229, 2012; luciferase; Photoreceptor-specific nuclear receptor (Homo sapiens), Q9Y5X4;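 active = inhibition above the mean of all tested compounds plus 3 SD, cut at about 70% in these data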;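 also: 0% = DMSO with NR2E3 transfected cells and 100% = cells lacking NR2E3 construct; higher means lower luciferase signal from less NR2E3 corepressor binding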
Target sequence (Q9Y5X4 whole entry, looked up, the tested form may be a part): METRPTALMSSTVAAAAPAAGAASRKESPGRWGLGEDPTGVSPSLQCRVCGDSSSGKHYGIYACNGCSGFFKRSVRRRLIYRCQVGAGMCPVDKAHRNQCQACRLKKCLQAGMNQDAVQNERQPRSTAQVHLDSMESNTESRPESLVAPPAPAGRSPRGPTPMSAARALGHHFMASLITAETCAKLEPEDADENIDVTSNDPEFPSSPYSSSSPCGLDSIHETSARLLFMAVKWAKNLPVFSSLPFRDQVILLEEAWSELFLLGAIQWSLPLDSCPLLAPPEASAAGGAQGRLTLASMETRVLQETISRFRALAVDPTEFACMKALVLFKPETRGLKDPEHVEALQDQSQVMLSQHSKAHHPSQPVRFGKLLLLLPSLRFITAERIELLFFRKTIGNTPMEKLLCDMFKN
bovine MsrA act: bovine MsrA enzyme activators, primary screen, biochemical, absorbance, HTS | purified bovine MsrA, absorbance read-out | activation, % at 10.6 µM | Methionine sulfoxide reductase A (Bos taurus) | 0.3% of 360,000 active | AID 602163, 2012; in the data active = activation above about 7.5%;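 also: 0% = vehicle and 100% = reference activator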
MsrA inh: bovine MsrA enzyme inhibitors, primary screen, biochemical, absorbance, HTS; purified bovine MsrA, absorbance read-out; AID 651718, 2012; inhibition, % at 15.5 µM; Methionine sulfoxide reductase A (Bos taurus); 0.75% of 360,000 active;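 also: 0% = vehicle wells with enzyme and 100% = reference inhibitor wells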
NR2E3 ag-2: inhibitors of NR2E3-RetCOR corepressor binding, primary screen, NR2E3 agonist project, biochemical, TR-FRET, GST-NR2E3, biotin-RetCOR; inhibition of corepressor binding, % at 4.78 µM; 0.12% of 320,000 active; Photoreceptor-specific nuclear receptor (Homo sapiens), Q9Y5X4; 1536-well;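 active = percent inhibition above the cutoff of mean plus 3 SD of all tested compounds, set per screening campaign, cut at about 20% in these data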;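 also: 0% = DMSO wells and 100% = biotin wells as full block of FRET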
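Test system – NR2E3–RetCOR corepressor complex · Quantity – NR2E3 fusion 1.35 nM · Buffer or medium – Tris pH 7.5 · Incubation – Compound–protein incubation for 5 h at 4 °C · Technique – TR-FRET, Eu(K)-anti-GST donor, streptavidin-D2 acceptor, ex 340, em 617/671 nm · Evaluation – percent inhibition of 671/617 nm emission ratio versus biotin and DMSO controls · Plate – 1536-well format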
MsrA conf: bovine MsrA inhibitors, retest, confirmation, biochemical, absorbance, HTS; purified bovine MsrA, absorbance read-out; shares compounds with MsrA inh; inhibition, % at 15.5 µM; 41% of 2,300 active;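 also: coupled to thioredoxin reductase with NADPH and selenocystamine and DMSO as substrate; 0% = vehicle only and 100% = full effect of reference inhibitor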
* marks the source's active call; other numbers are inactive results; nt = no result shown. Rule as the data show it, unless noted: active = inhibition above about 4.5%; inactive = the rest.

SMILES	GalR3 antag	NadD inh	NR2E3 ag-1	bovine MsrA act	MsrA inh	NR2E3 ag-2	MsrA conf
CCOC(=O)C1CCCN(C(=O)c2cnn3c(C(F)F)cc(-c4ccc(C)cc4)nc23)C1 (stereo not given)	-6	-4	10	6	29*	-2	23*
COc1ccc(/C=C2\Oc3cc(OCC(=O)N4CC(O)C[C@H]4C(=O)O)ccc3C2=O)c(OC)c1OC (stereo not given in full)	-4	-2	-5	1	4.9*	-2	3
O=C(O)c1cccc(NS(=O)(=O)c2ccc(C3CCCCC3)cc2)c1	nt	9	-26	-3	nt	6	nt
CN(C)c1ccc(C(=O)OCC(=O)N2CCCC2)cc1	-8	-4	-58	-4	5.7*	-2	2
COCCNc1nc(Nc2ccc(C#N)cc2)c2sccc2n1	-7	-6	25	-2	5.1*	nt	2
Cc1cc(C(=O)CSc2nnc(-c3ccc(Cl)cc3)n2CC2CCCO2)c(C)n1C (stereo not given)	-6	-1	-1	-10	1	4	nt
CC(=O)c1ccc(Nc2ccc([N+](=O)[O-])c3nonc23)cc1	0	-4	-40	3	7.0*	0	4
CCOCCCN(C)C1CCN(C(=O)c2oc3ccccc3c2NC(=O)COc2ccc(F)cc2)CC1	-2	-6	-9	-2	1	-2	nt
O=C1OC(c2ccco2)=N/C1=C\c1ccc(-c2cccc(C(F)(F)F)c2)o1	0	10	-27	-2	5.6*	0	2
O=C(NCc1ccccc1)C1C(c2ccc3c(c2)OCO3)=Nc2ccccc2N1C(=O)c1ccco1 (stereo not given)	-9	nt	nt	nt	3	nt	nt
Cc1ccnc(NC(=O)c2cc(-c3ccc(Cl)s3)nc3ccccc23)c1	-4	17	-33	-2	-2	-4	nt
O=C(N/N=C/c1ccncc1)c1ccc2c(c1)OCO2	0	1	-30	-1	3	1	nt
COc1cccc(-c2nc(N3CCCCC3)c3ccccc3n2)c1O	6	0	-39	-4	0	3	nt
COCCNc1nc(NCc2ccc(C)cc2C)c2sccc2n1	-9	2	5	1	-1	nt	nt
O=C(N/C(=C/c1cccs1)c1nc2ccccc2[nH]1)c1ccccc1	-3	-3	12	-4	5.1*	-5	6.0*
O=C(/C=C/c1cccs1)c1ccc(N2CCOCC2)cc1	-8	2	-122	-4	6.1*	-1	2
CC1CCCC(C)N1C(=O)COc1cccc(Oc2ccccc2)c1 (stereo not given)	-4	3	-20	-2	0	nt	nt
C=CCn1c(-c2csc(-c3ccccc3)n2)n[nH]c1=S	-3	13	23	0	5.4*	7	3
CSc1nnc2c(n1)[nH]c1c(C)cccc12	-14	5	-19	-4	1	1	nt
CCOC(=O)C1(CCCc2ccccc2)CCN(C(=O)CCCn2cncn2)CC1	-6	3	-1	-14	0	0	nt
Cc1nc2nc(-c3cccs3)[nH]c2cc1Br	4	-7	-126	1	7.0*	2	4
O=C(NCc1ccco1)/C(=C/C=C/c1ccccc1)NC(=O)c1ccco1	-8	2	-5	-6	4.9*	0	3
COc1cc(/C=N/NC(=S)NCCN2CCOCC2)cc(OC)c1O	1	0	-31	-8	5.2*	0	5.7*
Cc1c(C(=O)N2CCOCC2)sc(NC(=O)c2ccc3c(c2)OCO3)c1C#N	-4	9	-27	-5	5.0*	1	4
COCc1cc(C)n(CC(=O)N/N=C/c2ccc(-c3ccc(Cl)c(C(=O)O)c3)o2)c(=O)c1C#N	-10	6	-4	-6	9.1*	0	9.7*
COc1ccccc1C(C)NC(=O)C1CCN(S(=O)(=O)c2cccs2)CC1 (stereo not given)	5	3	7	-1	0	4	nt
COCCN1C(=O)N[C@@H](c2cccc(C(F)(F)F)c2)C(C(=O)OC)=C1C	nt	2	8	-2	nt	1	nt
COc1ccc(NC(=O)Nc2nnc(-c3ccncc3)s2)cc1	-9	9	-31	-9	1	3	nt
CC(=O)C1=C(C)NC(SCC(=O)c2ccc(C)cc2)=C(C#N)C1c1ccco1 (stereo not given)	nt	nt	nt	nt	nt	4	nt
